ChEMBL document CHEMBL5316289, “Structure-Based Rational Design of Small α-Helical Peptides with Broad-Spectrum Activity against Multidrug-Resistant Pathogens” (J Med Chem, 2023)
Calls of active or inactive are those of the source. No cut-off for these calls is given here. Where a SMILES comes first, the peptide text is derived from it. Bridges are numbered along the chain shown (N, C = ends). [ ]: non-standard residue; d: D form. The star is where a group is joined. X1 = CC[C@H](C)CCCCC(=O)*; Dab = NCC[C@H](N)C(=O)O

Key:
[1] = system: Escherichia coli; assay: Bactericidal activity against […] Escherichia coli ATCC BAA 2452 assessed as inhibition of bacterial growth at 4 times of MIC incubated for 2.5 hrs by Time kill assay; format: functional
Summary of the method: (§1)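 Aliquots taken every 30 min for 4 h and plated on agar for viable colony counts. Two independent experiments in triplicate.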

[2] = system: Cell membrane; assay: Disruption of cell membrane in methicillin resistant Staphylococcus aureus ATCC BAA 1556 assessed as increase in PI fluorescence intensity at MIC measured after 1 hrs by PI staining based flow cytometric analysis; format: subcellular
Summary of the method: (§2)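 Mid-log cells grown in Mueller Hinton broth, washed in 10 mM Tris pH 7.4, 10^7 CFU/mL, treated at MIC and 4× MIC for 1 h. Pelleted, washed, PI-stained for 15 min at 37 °C in the dark, then counted by flow cytometry for % PI-positive cells. PBS-treated cells as negative control, 10% Triton X-100 as positive control. Run in triplicate; two-tailed unpaired t-test.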

[3] = system: Lipid bilayer; assay: Induction of membrane disruption in mammalian membrane mimic DOPC/cholesterol (10:1) large unilamellar vesicles assessed as induction of dye leakage at 50 ug/ml measured after 100 mins by calcein dye based analysis; format: cell membranes; details: dose 50.0 µg/ml
Summary of the method: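 LUVs loaded with calcein: DOPC/DOPG 7:3 w/w (bacterial mimic) or DOPC/cholesterol 10:1 w/w (mammalian mimic). Mixed 1:1 by volume with peptide at 5, 10, 20, 30 or 50 μg/mL. Fluorescence (ex 490/em 520 nm) read every 10 min for 100 min. Leakage expressed relative to 10% Triton X-100 lysis (100%), after subtracting liposome background. Triplicate.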

[4] = system: Cell membrane; assay: Disruption of cell membrane in methicillin resistant Staphylococcus aureus ATCC BAA 1556 assessed as increase in PI fluorescence intensity at 4 times of MIC measured after 1 hrs by PI staining based flow cytometric analysis; summary of the method: as §2
[5] = system: Cell membrane; assay: Disruption of cell membrane in Escherichia coli ATCC BAA-2452 assessed as increase in PI fluorescence intensity at 4 times of MIC measured after 1 hrs by PI staining based flow cytometric analysis; format: subcellular
Summary of the method: (§3)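 Mid-log E. coli ATCC BAA-2452 grown in Mueller Hinton broth, washed thrice and resuspended at 10^7 CFU/mL in 10 mM Tris pH 7.4. […] Controls: PBS (negative) and 10% Triton X-100 (positive). Triplicate; two-tailed unpaired t-test.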

[6] = system: Staphylococcus aureus; assay: Bactericidal activity against methicillin resistant Staphylococcus aureus ATCC BAA 1556 assessed as inhibition of bacterial growth at 4 times of MIC incubated for 3 hrs by Time kill assay; format: functional; summary of the method: as §1
[7] = system: Cell membrane; assay: Disruption of cell membrane in Escherichia coli ATCC BAA-2452 assessed as increase in PI fluorescence intensity at MIC measured after 1 hrs by PI staining based flow cytometric analysis; format: subcellular; summary of the method: as §3

SMILES: CC[C@H](C)CCCCC(=O)N[C@@H](CCN)C(=O)N[C@H](C(=O)N[C@@H](CCN)C(=O)N[C@H]1CCNC(=O)[C@H]([C@@H](C)O)NC(=O)[C@H](CCN)NC(=O)[C@H](CCN)NC(=O)[C@H](CC(C)C)NC(=O)[C@@H](Cc2ccccc2)NC(=O)[C@H](CCN)NC1=O)[C@@H](C)O (X1-[Dab]T[Dab][Dab][Dab][dF]L[Dab][Dab]T; lactam 4-C)
- inhibition (INH) [1]: 100%

SMILES: CCCCCCCCCC(=O)N[C@@H](Cc1c[nH]c2ccccc12)C(=O)N[C@H](CC(N)=O)C(=O)N[C@@H](CC(=O)O)C(=O)N[C@@H]1C(=O)NCC(=O)N[C@@H](CCCN)C(=O)N[C@@H](CC(=O)O)C(=O)N[C@H](C)C(=O)N[C@@H](CC(=O)O)C(=O)NCC(=O)N[C@H](CO)C(=O)N[C@@H]([C@H](C)CC(=O)O)C(=O)N[C@@H](CC(=O)c2ccccc2N)C(=O)O[C@@H]1C
- Activity [2]: inactive
- Activity [3]: 7%
- Activity [4]: inactive
- Activity [5]: inactive
- inhibition (INH) [6]: 100%
- Activity [7]: inactive
